Measurements taken from ChEMBL document CHEMBL1132485, “Synthesis and biological evaluation of a potent E-selectin antagonist” (J Med Chem, 1999).
Values joined by “and” are separate entries in the source; they are usually repeats but may differ in a detail not shown here. Equal values may be shown once.

Assays:
[1] = molecular target: T1, E-selectin (Homo sapiens) (UniProt P16581); experiment: Ratio of IC50 of compound to IC50 of sLex; format: functional
T1 sequence (whole entry): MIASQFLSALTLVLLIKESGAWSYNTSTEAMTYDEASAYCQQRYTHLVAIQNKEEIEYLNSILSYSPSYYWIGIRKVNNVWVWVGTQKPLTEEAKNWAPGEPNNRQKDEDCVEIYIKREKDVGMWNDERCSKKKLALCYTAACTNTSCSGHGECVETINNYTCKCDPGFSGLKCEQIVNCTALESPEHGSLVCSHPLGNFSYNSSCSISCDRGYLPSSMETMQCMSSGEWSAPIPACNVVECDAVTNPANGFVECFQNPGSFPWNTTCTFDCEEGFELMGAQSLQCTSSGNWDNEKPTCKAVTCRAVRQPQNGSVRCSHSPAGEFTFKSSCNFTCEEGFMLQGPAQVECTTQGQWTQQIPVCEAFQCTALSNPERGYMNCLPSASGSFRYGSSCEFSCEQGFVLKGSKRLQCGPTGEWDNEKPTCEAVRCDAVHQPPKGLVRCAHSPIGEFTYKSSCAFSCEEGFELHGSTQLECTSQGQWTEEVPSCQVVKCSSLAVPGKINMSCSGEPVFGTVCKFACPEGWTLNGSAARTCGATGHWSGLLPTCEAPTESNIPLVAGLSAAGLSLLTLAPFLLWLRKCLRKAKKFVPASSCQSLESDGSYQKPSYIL
Outline: (§1)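 Cell-free competitive binding assay in which immobilized E-selectin is incubated with a multivalent polylysine/sialyl Lewis^a conjugate and then treated with test compounds. The sLe^x tetrasaccharide is run as a reference on every plate. Relative IC50 is IC50(test)/IC50(sLe^x) from the same plate. Data come from three separate assays.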

[2] = species: Mus musculus; experiment: Inhibitory effect in a thioglycollate induced peritonitis model of acute inflammation in mice; format: functional
[3] = molecular target: T2, E-selectin (Homo sapiens, UniProt P16581); experiment: In vitro inhibitory activity against Selectin E; outline: as §1
T2 sequence (P16581 whole entry): T1 sequence (whole entry)

[4] = molecular target: T2, E-selectin; experiment: In vitro inhibitory activity against Selectin E measured by sLex(static cell free ligand binding assay); outline: as §1

SMILES | Relative IC50 [1] | ED50 [2] | IC50 [3] | IC50 [4]
C[C@@H]1O[C@@H](O[C@@H]2[C@H](CO)OCC[C@H]2O[C@@H]2O[C@@H](CO)[C@H](O)C(O[C@@H](CC3CCCCC3)C(=O)[O-])[C@@H]2O)[C@@H](O)[C@@H](O)[C@@H]1O.[Na+] (some centres undefined) | 0.031 [middle of 4 runs] | 15 mg/kg | 33 µM and 24 µM and 51 µM and 36 µM | 
COC(=O)CCCCCCCCO[C@@H]1C[C@@H](CO)[C@@H](O[C@@H]2O[C@@H](O)[C@H](O)[C@H](O[C@]3(C(=O)O)C[C@@H](O)[C@@H](NC(C)=O)[C@H]([C@H](O)[C@H](O)CO)O3)[C@@H]2O)[C@H](O[C@@H]2O[C@@H](C)[C@@H](O)[C@H](O)[C@@H]2O)[C@@H]1NC(C)=O |  |  |  | 1180 µM and 889 µM and 1310 µM and 1130 µM
